Assay [1] deals with SK-OV-3. The experiment in a line: Antiproliferative activity against MDR-1-6/6 overexpressing human SKOV3 cells. Format: functional, cell-based.
For assay [2], the system named is SK-OV-3. The experiment in a line: Antiproliferative activity against human SKOV3 cells. Format: functional, cell-based.
In assay [3] the test system is MDA-MB-435. The experiment in a line: Antiproliferative activity against human MDA-MB-435 cells by SRB assay. The format is functional, cell-based. The procedure, abridged: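 SRB assay on drug-sensitive MDA-MB-435 cells; IC50 is the concentration giving 50% inhibition of proliferation, n = 3.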
(The SRB assay estimates cell density from bound dye.)

Assay [4] in a line: Inhibition of microtubule polymerization in A-10 cells. Conditions: A10.
Assay [5] in a line: Ratio of EC50 for microtubule depolymerization in A-10 cells to IC50 for human MDA-MB-435 cells.
The subject of assay [6] is MDA-MB-435. The experiment in a line: Cell cycle arrest in human MDA-MB-435 cells assessed as accumulation of cells at G2/M phase at 3 times IC50 after 18 hrs by flow cytometry. The format is functional. Background: A flow cytometer gives signals particle by particle.
The test system of assay [7] is tubulin (Bos taurus). The assay is described as follows: Displacement of [3H]colchicine from bovine brain tubulin at 5 uM. Background: Loss of bound radioactivity is the signal in a displacement assay; it reports binding, not function.
Assay [8] can be described thus: Inhibition of bovine brain tubulin assembly.
For assay [9], the system named is HeLa. The assay is described as follows: Antiproliferative activity against human HeLa cells. The format is functional, cell-based.
In assay [10] the test system is HeLa. The experiment in a line: Relative resistance ratio of IC50 for beta3-tubulin overexpressing human HeLa cells to IC50 for human HeLa cells. Format: functional.
For assay [11], the system named is SK-OV-3. The assay is described as follows: Relative resistance ratio of IC50 for MDR-1-6/6 overexpressing human SKOV3 cells to IC50 for human SKOV3 cells. Format: functional.
The test system of assay [12] is HeLa. The assay is described as follows: Antiproliferative activity against beta3-tubulin overexpressing human HeLa cells. The format is functional, cell-based.
Assay [13] has as its system tubulin (Bos taurus). The experiment in a line: Displacement of [3H]colchicine from bovine brain tubulin using purified tubulin at 1 uM.
In assay [14] the test system is MDA-MB-435. The experiment in a line: Cell cycle arrest in human MDA-MB-435 cells assessed as accumulation of cells at subG1 phase at 3 times IC50 after 18 hrs by flow cytometry. Format: functional, cell-based.

The record followed here is ChEMBL document CHEMBL1821698, “Synthesis and biological activities of (R)- and (S)-N-(4-Methoxyphenyl)-N,2,6-trimethyl-6,7-dihydro-5H-cyclopenta[d]pyrimidin-4-aminium chloride as potent cytotoxic antitubulin agents” (J Med Chem, 2011).

Activity calls are given as the source filed them. The rule behind the calls is not given here.

Broadly, the IC50 is the concentration that gives 50% inhibition. A high value points to weaker potency in that assay. A word on the EC50: it is the concentration that produces a half-maximal response. The low end stands for an effect from little substance, the high end for a need for much substance. For orientation: inhibition means the relative decrease from the control value, in per cent.

In the case of `CC(=O)O[C@H]1C(=O)[C@@]2(C)[C@H]([C@H](OC(=O)c3ccccc3)[C@]3(O)C[C@H](OC(=O)[C@H](O)[C@@H](NC(=O)c4ccccc4)c4ccccc4)C(C)=C1C3(C)C)[C@]1(OC(C)=O)CO[C@@H]1C[C@@H]2O` [PACLITAXEL], the half-inhibitory concentration (IC50) in assay [1] is 4880 nM; in [2], 2.95 nM.
For `COc1ccc(N(C)c2nc(C)nc3c2C[C@@H](C)C3)cc1.Cl`, the IC50 was determined as 51 nM in [3]; 120 nM in assay [1]; 2100 nM in assay [8]; 92.9 nM in assay [9]; 85.9 nM in assay [2]; 67.7 nM in assay [12]. The response in assay [4] was half-maximal at 278 nM (EC50). For the same compound, in [5], the Ratio was determined as 5. Moreover, in assay [6], the Activity worked out at 91.4%. The inhibition in assay [7] is 77%; in [13], 37%. Besides, the figures for the “Ratio IC50” value in assay [10] and in assay [11] were 0.7 and 1.4, respectively.
Consider `COc1ccc(/C=C\c2cc(OC)c(OC)c(OC)c2)cc1O` [COMBRETASTATIN A4], for which the IC50 in assay [3] was 3.4 nM; in assay [1] it was 22 nM; in [2], 6.05 nM. Also, the EC50 in assay [4] came out at 13 nM. In assay [6], the Activity came to 88.4%. Further, the inhibition stood at 98% in [7] and 85% in assay [13].
On to `COc1ccc(N(C)c2nc(C)nc3c2CC(C)C3)cc1.Cl` (racemic), for which the IC50 in assay [3] was 17 nM; in assay [1] it was 60.9 nM; in assay [8] it was 1500 nM; in assay [9], 37.3 nM; in assay [2], 34.5 nM; in assay [12], 23.9 nM. Also, the result in assay [14] was Active. For the same compound, the EC50 in assay [4] amounted to 56 nM. The Ratio in [5] came out at 3. Also, the Activity in assay [6] is given as 65.9%. The inhibition in assay [7] stood at 87%; in assay [13], 59%. The “Ratio IC50” value in assay [10] amounted to 0.6; in [11], 1.8.
With `COc1ccc(N(C)c2nc(C)nc3c2C[C@H](C)C3)cc1.Cl`, the concentration for half-maximal inhibition (IC50) turned out to be 12 nM in [3]; 62.6 nM in assay [1]; 1300 nM in assay [8]; 19 nM in assay [9]; 16.4 nM in assay [2]; 13.3 nM in assay [12]. Further, the outcome in [14] was Active. The same compound yielded an EC50 in [4] of 23 nM. Also, the Ratio in assay [5] amounted to 2. For the same compound, the Activity in [6] came to 49.2%. The inhibition in [7] came out at 93%; in assay [13], 70%. The results for the “Ratio IC50” value in [10] and in assay [11] were 0.7 and 3.8, respectively.
